In ChEMBL document CHEMBL1121519, “Basic antiinflammatory compounds. N,N',N''-Trisubstituted guanidines” (J Med Chem, 1980):

Tests used:
Rattus norvegicus [1] = experiment: Percent inhibition of carrageenan paw edema in rat, administered orally at a dose of one tenth of oral lethal dose in mice; type: functional
How it was run: (§1)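 1 h later, 0.1 mL of 1% carrageenan was injected into the right hind-paw plantar tissue. Paw swelling was measured by mercury-displacement plethysmometry 3 h after carrageenan, compared with controls.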

Rattus norvegicus [2] = experiment: Total score is the sum of scores obtained in the adjuvant arthritis, acute toxicity, carrageenan edema, and prostaglandin synthetase assay; type: functional
[3] = target: T1, Cyclooxygenase (Bos taurus) (UniProt O62664+O62698); experiment: Inhibition of prostaglandin synthetase in bovine seminal vesicle microsomes using Beckman liquid scintillation counter at 10 e-5 M; details: Microsome
[4] = Lethal dose in mice determined by Litchfield and Wilcoxon methods after peroral administration.; type: toxicity, organism-based; details: mouse, in vivo, po
How it was run: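 Median lethal dose found after oral dosing of mice, four mice per dose level, and calculated by the Litchfield–Wilcoxon method.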

Rattus norvegicus [5] = species: Rattus norvegicus; experiment: Tested for inhibition in the rat paw not injected with […].; type: functional; design: concentration or dose not given beside the values
How it was run: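 Adjuvant-induced arthritis, female Lewis rats, six per group: M. butyricum in mineral oil (3 mg/mL, 0.1 mL) injected into right hind paw plantar tissue. Daily oral dosing from adjuvant day to day 28, 10 or 5 (mg/kg)/day according to mouse oral LD50 (≥1000 or <1000 mg/kg). Injected and noninjected paw swelling read by mercury-displacement plethysmometry on day 28.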

Rattus norvegicus [6] = species: Rattus norvegicus; experiment: Tested for inhibition in the rat paw injected with carrageenan.; type: functional; design: concentration or dose not given beside the values
Rattus norvegicus [7] = species: Rattus norvegicus; experiment: Average percent inhibition of the swelling of both injected and non injected paw was measured; […]; type: functional
[8] = Toxic score (3) was measured as lethal dose in orally administered mice; type: toxicity, organism-based; details: mouse, in vivo, po
How it was run: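 Score derived from mouse oral LD50 (Litchfield–Wilcoxon, four mice per dose), in mg/kg: >1000 = 3; 500-1000 = 2; <500 = 1.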

[9] = target: T1, Cyclooxygenase (Bos taurus); experiment: Tested for Prostaglandin synthetase inhibition in Bovine seminal vesicle microsomes using Beckman liquid scintillation counter at 10 e-5 M; type: functional; details: Microsome
Rattus norvegicus [10] = experiment: Tested for percent enhancement of carrageenan paw edema in rat, administered orally at a dose of one tenth of oral lethal dose in mice; type: functional; how it was run: as §1
Rattus norvegicus [11] = species: Rattus norvegicus; experiment: Average percent inhibition (arthritis score=3) of the swelling of both injected and non injected paw was measured; type: functional
How it was run: (§2)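 Adjuvant arthritis in inbred female Lewis rats, groups of six, acclimatized 2 weeks. Arthritis induced by injecting 0.1 mL M. butyricum in mineral oil (3 mg/mL) into right hind paw plantar tissue. Oral dosing daily from adjuvant day to day 28: 10 (mg/kg)/day if mouse oral LD50 ≥1000 mg/kg, else 5 (mg/kg)/day. Swelling of injected and noninjected paws measured day 28 by mercury-displacement plethysmometry; mean percent inhibition scored 0–3.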

Rattus norvegicus [12] = species: Rattus norvegicus; experiment: Tested for enhancement in the rat paw not injected with carrageenan.; type: functional
Rattus norvegicus [13] = species: Rattus norvegicus; experiment: Average percent inhibition (arthritis score)of the swelling of both injected and non injected paw was measured; type: functional; how it was run: as §2
Rattus norvegicus [14] = species: Rattus norvegicus; experiment: Tested for enhancement in the rat paw injected with carrageenan.; type: functional
Rattus norvegicus [15] = species: Rattus norvegicus; experiment: Average percent inhibition (arthritis score=0) of the swelling of both injected and non injected paw was measured; type: functional; how it was run: as §2
Rattus norvegicus [16] = species: Rattus norvegicus; experiment: Average percent inhibition (arthritis score=1) of the swelling of both injected and non injected paw was measured;values ranges from: […]-[…]; type: functional

Row | Structure (SMILES) | Inhibition (Rattus norvegicus [1]) | Total score (Rattus norvegicus [2]) | inhibition [3] | LD50 [4] | Inhibition (Rattus norvegicus [6]) | LD50 [8] | further results
1 | Cc1cc(N/C(=N/C2(C)CCCC2)Nc2nccs2)c2ccccc2n1 | 46% | 7 | 100% | 600 mg/kg |  |  | 
2 | Cc1cc(N/C(=N/C(C)(C)C)Nc2cccs2)c2ccccc2n1 | 73% | 8 | 37.2% | > 1000 mg/kg | 16% | > 1000 mg/kg | Inhibition (Rattus norvegicus [5]): 26%; Inhibition (Rattus norvegicus [7]): 29%
3 | CC(C)(C)/N=C(/Nc1nccs1)Nc1cccnc1Cl | 19% |  |  | > 1000 mg/kg |  |  | inhibition [9]: 10.1%
4 | CCCCCCCCCC/N=C(\Nc1nccs1)Nc1cc(C)nc2ccccc12 | 4% |  |  | > 1000 mg/kg |  |  | inhibition [9]: 4.5%
5 | Cc1cc(N/C(=N/C2CCCCC2)Nc2nc3ccccc3[nH]2)c2ccccc2n1 |  |  | 7.2% | > 1000 mg/kg |  |  | Enhancement (Rattus norvegicus [10]): 13%
6 | Cc1csc(/N=C(\Nc2cc(C)nc3ccccc23)NC(C)(C)C)n1 | 31% | 9 | 95.1% | 600 mg/kg | 53% | > 1000 mg/kg | Inhibition (Rattus norvegicus [11]): >=50%; Inhibition (Rattus norvegicus [5]): 59%
7 | CCOC(=O)c1cnc(/N=C(\Nc2cc(C)nc3ccccc23)NC2CCCCC2)s1 |  |  | 15.6% | > 1000 mg/kg |  |  | Enhancement (Rattus norvegicus [10]): 16%
8 | Cc1cc(N/C(=N/C2CCCCC2)Nc2nc(C)c(C)s2)c2ccccc2n1 | 54% | 8 | 87.9% | > 1000 mg/kg | 7% | > 1000 mg/kg | Enhancement (Rattus norvegicus [12]): 63%; Inhibition (Rattus norvegicus [13]): <10%
9 | Cc1ccc2nc(C)cc(N/C(=N/C3CCCCC3)Nc3nccs3)c2c1 | 65% | 6 | 0.6% | > 1000 mg/kg |  | > 1000 mg/kg | Inhibition (Rattus norvegicus [5]): 0%; Enhancement (Rattus norvegicus [14]): 21%; Inhibition (Rattus norvegicus [15]): <10%
10 | CCCCC/N=C(\Nc1nccs1)Nc1cc(C)nc2ccccc12 | 62% | 7 | -37% | 400 mg/kg | 19% | > 1000 mg/kg | Enhancement (Rattus norvegicus [12]): 4%; Inhibition (Rattus norvegicus [16]): 29%
11 | Cc1cc(N/C(=N/C(C)(C)C)NC2NC=CS2)c2ccccc2n1 (stereo not given) | 41% |  |  | 200 mg/kg |  |  | inhibition [9]: 1.3%
12 | Cc1cc(N/C(=N/c2ccccc2)Nc2nccs2)c2ccccc2n1 | 59% | 10 | 83.8% | > 1000 mg/kg | 46% | > 1000 mg/kg | Inhibition (Rattus norvegicus [5]): 47%; Inhibition (Rattus norvegicus [7]): 49%
13 | Clc1ccc2c(N/C(=N/C3CCCCC3)Nc3nccs3)ccnc2c1 | 56% |  | 21.6% | > 1000 mg/kg |  |  | 
14 | Cc1cc(N/C(=N/C2CCCCCC2)Nc2nccs2)c2ccccc2n1 | 19% |  | 34.8% | > 1000 mg/kg |  |  | 
15 | Cc1cc(N/C(=N\CC(C)(C)C)Nc2nccs2)c2ccccc2n1 | 66% | 7 | 31.1% | 600 mg/kg | 31% |  | Inhibition (Rattus norvegicus [5]): 29%; Inhibition (Rattus norvegicus [16]): 29%
16 | CC(C)(C)/N=C(/Nc1nccs1)Nc1cccc2ccccc12 |  |  | 6.9% | > 1000 mg/kg |  |  | Enhancement (Rattus norvegicus [10]): 19%
17 | CC/N=C(/Nc1nccs1)Nc1cc(C)nc2ccccc12 | 56% |  | 8% | 100 mg/kg |  |  | 
18 | CC(C)CC(C)(C)/N=C(\Nc1ccncc1)Nc1nccs1 | 22% |  | 1.1% | 800 mg/kg |  |  | 
19 | CC(C)Cc1cc(N/C(=N/C2CCCCC2)Nc2nccs2)c2ccccc2n1 | 40% |  | 11% | > 1000 mg/kg |  |  | 
20 | Cc1nc2ccccc2cc1N/C(=N\C(C)(C)C)Nc1nccs1 | 24% |  | 2.3% | > 1000 mg/kg |  |  | 
